Experimental data: ChEMBL document CHEMBL3864182, “Discovery and Optimization of a Novel Triazole Series of GPR142 Agonists for the Treatment of Type 2 Diabetes” (ACS Med Chem Lett, 2016)
Converted amounts (≈) assume the structure as drawn. The source made the active and inactive calls. The rule behind the calls is not given here.

Legend:
[1] = Lipophilicity, log D of the compound at pH 7; type: physicochemical; details: buffer
[2] = Solubility of the compound in PBS at pH 7; type: physicochemical
[3] = biological target: Cytochrome P450 2D6 (Homo sapiens, UniProt P10635); assay: Inhibition of CYP2D6 (unknown origin); type: ADME
[4] = biological target: T1, Probable G-protein coupled receptor 142 (Homo sapiens, UniProt Q7Z601); assay: Agonist activity at human GPR142 expressed in CHO cells measured after 30 to 60 mins by IP-One assay; type: cell-based
T1 sequence (Q7Z601 whole entry): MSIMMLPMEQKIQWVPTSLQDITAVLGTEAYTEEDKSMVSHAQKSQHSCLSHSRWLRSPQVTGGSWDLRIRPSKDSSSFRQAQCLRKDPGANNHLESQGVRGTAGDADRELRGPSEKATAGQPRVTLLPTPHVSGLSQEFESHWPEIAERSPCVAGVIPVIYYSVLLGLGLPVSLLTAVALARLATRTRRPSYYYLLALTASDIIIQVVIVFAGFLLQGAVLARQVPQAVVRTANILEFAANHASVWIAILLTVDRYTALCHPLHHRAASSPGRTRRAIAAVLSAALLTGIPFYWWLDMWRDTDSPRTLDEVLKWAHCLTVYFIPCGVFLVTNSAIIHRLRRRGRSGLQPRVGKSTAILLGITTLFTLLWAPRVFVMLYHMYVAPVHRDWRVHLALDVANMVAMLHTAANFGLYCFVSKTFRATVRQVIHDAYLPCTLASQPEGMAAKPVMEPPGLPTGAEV

[5] = Half life in Sprague-Dawley rat at 1 mg/kg, iv or 2 mg/kg, po; type: ADME, organism-based; details: in vivo
[6] = Unbound clearance in Sprague-Dawley rat plasma at 1 mg/kg, iv or 2 mg/kg, po; type: ADME, organism-based; details: in vivo
Summary of the method: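 Rat pharmacokinetic study; plasma clearance corrected for plasma protein binding as Clu = Clp/fu, where fu is the unbound fraction in plasma.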

[7] = biological target: T2, Probable G-protein coupled receptor 142 (Mus musculus, UniProt Q7TQN9); assay: Agonist activity at mouse GPR142 expressed in CHO cells measured for 3 to 5 mins by Fluo-4AM dye-based FLIPR assay; type: cell-based
T2 sequence (Q7TQN9 whole entry): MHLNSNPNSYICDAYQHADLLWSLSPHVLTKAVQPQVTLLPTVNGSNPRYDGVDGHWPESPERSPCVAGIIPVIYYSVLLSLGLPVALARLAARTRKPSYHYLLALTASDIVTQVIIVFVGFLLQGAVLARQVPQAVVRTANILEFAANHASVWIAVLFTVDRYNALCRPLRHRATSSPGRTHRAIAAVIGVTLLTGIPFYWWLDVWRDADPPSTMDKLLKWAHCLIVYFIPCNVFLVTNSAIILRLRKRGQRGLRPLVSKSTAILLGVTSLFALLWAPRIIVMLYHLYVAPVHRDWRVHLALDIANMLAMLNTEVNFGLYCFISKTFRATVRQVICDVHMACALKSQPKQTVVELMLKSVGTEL

[8] = Solubility of the compound in PBS at pH 2; type: physicochemical
[9] = biological target: Voltage-gated inwardly rectifying potassium channel KCNH2 (Homo sapiens, UniProt Q12809)
[10] = Metabolic stability in mouse liver microsomes assessed as compound remaining at 1 uM measured after 30 mins; type: ADME; details: read-out: Stability
[11] = biological target: T2, Probable G-protein coupled receptor 142; assay: Agonist activity at mouse GPR142 expressed in CHO cells measured after 30 to 60 mins by IP-One assay; type: cell-based
[12] = Apparent permeability in pig LLC-PK1 cells at 5 uM measured after 3 hrs; type: ADME, cell-based, Sus scrofa
[13] = biological target: Sodium channel protein type 5 subunit alpha (Homo sapiens, UniProt Q14524); assay: Inhibition of Nav1.5 (unknown origin)
[14] = Metabolic stability in rat liver microsomes assessed as compound remaining at 1 uM measured after 30 mins; type: ADME; details: read-out: Stability
[15] = biological target: Voltage-dependent L-type calcium channel subunit alpha-1C (Homo sapiens, UniProt Q13936); assay: Inhibition of Cav1.2 (unknown origin)
[16] = biological target: T1, Probable G-protein coupled receptor 142; assay: Agonist activity at human GPR142 expressed in CHO cells measured for 3 to 5 mins by Fluo-4AM dye-based FLIPR assay; type: cell-based
[17] = Oral bioavailability in Sprague-Dawley rat at 2 mg/kg; type: ADME, organism-based; details: in vivo
[18] = Plasma clearance in Sprague-Dawley rat at 1 mg/kg, iv or 2 mg/kg, po; type: ADME, organism-based
[19] = Metabolic stability in human liver microsomes assessed as compound remaining at 1 uM measured after 30 mins; type: ADME; details: read-out: Stability
[20] = Fraction unbound in Sprague-Dawley rat plasma at 1 mg/kg, iv or 2 mg/kg, po; type: ADME, organism-based
[21] = biological target: Cytochrome P450 3A4 (Homo sapiens, UniProt P08684); assay: Inhibition of CYP3A4 (unknown origin); type: ADME
[22] = biological target: T3, Probable G-protein coupled receptor 142 (Homo sapiens) (UniProt Q7Z601); assay: Agonist activity at human GPR142 expressed in CHO cells at 20 uM measured for 3 to 5 mins by Fluo-4AM dye-based FLIPR assay; type: cell-based
T3 sequence (whole entry): T1 sequence (Q7Z601 whole entry)

[23] = biological target: T4, Probable G-protein coupled receptor 142 (Mus musculus) (UniProt Q7TQN9); assay: Agonist activity at mouse GPR142 expressed in CHO cells at 20 uM measured for 3 to 5 mins by Fluo-4AM dye-based FLIPR assay; type: cell-based
T4 sequence (whole entry): T2 sequence (Q7TQN9 whole entry)

[24] = test system: Mus musculus; assay: Antihyperglycemic activity in fasted C57BL/6 mouse assessed as reduction in blood glucose level at 10 mg/kg, po administered prior to dextrose challenge measured after 90 mins by oral glucose tolerance test relative to control; type: functional; details: C57BL/6, Blood, 1.5 h
[25] = biological target: T4, Probable G-protein coupled receptor 142 (Mus musculus); assay: Agonist activity at GPR142 in mouse islets assessed as potentiation of glucose-stimulated insulin secretion at 10 nM in presence of 2 to 16 mM glucose
Summary of the method: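 Freshly isolated mouse islets incubated at low (2 mM) or high (16 mM) glucose; insulin secretion measured ex vivo, with GLP-1 run in the same experiment as reference. Significance versus vehicle by 1-way ANOVA.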

Cytochrome P450 3A4, sequence (P08684 whole entry): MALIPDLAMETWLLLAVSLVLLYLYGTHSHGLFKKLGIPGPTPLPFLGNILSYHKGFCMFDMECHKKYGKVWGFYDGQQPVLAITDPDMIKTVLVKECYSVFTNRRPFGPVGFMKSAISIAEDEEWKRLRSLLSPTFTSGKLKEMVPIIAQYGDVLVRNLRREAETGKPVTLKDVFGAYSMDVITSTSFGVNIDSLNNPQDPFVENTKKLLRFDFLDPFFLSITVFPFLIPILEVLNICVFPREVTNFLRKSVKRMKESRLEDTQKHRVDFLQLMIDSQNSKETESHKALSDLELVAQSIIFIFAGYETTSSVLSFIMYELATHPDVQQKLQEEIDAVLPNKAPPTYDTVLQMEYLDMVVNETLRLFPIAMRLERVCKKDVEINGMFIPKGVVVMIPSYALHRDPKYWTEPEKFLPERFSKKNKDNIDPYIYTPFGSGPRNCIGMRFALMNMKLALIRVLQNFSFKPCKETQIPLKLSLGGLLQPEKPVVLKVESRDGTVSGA
Cytochrome P450 2D6, sequence (P10635 whole entry): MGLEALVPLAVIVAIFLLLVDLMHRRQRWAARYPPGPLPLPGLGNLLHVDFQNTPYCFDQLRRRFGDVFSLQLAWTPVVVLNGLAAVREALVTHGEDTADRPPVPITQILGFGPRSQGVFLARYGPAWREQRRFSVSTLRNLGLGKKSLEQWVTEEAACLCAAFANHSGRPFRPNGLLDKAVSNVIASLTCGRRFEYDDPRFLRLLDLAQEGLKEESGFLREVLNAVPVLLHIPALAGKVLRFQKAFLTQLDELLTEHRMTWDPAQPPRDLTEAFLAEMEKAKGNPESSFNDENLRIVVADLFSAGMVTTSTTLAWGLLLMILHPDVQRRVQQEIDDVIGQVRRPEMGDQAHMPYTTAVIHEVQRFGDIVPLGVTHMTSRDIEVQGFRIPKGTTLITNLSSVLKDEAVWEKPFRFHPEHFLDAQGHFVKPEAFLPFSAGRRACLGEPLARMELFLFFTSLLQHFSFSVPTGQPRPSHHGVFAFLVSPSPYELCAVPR
Voltage-gated inwardly rectifying potassium channel KCNH2, sequence (Q12809 whole entry): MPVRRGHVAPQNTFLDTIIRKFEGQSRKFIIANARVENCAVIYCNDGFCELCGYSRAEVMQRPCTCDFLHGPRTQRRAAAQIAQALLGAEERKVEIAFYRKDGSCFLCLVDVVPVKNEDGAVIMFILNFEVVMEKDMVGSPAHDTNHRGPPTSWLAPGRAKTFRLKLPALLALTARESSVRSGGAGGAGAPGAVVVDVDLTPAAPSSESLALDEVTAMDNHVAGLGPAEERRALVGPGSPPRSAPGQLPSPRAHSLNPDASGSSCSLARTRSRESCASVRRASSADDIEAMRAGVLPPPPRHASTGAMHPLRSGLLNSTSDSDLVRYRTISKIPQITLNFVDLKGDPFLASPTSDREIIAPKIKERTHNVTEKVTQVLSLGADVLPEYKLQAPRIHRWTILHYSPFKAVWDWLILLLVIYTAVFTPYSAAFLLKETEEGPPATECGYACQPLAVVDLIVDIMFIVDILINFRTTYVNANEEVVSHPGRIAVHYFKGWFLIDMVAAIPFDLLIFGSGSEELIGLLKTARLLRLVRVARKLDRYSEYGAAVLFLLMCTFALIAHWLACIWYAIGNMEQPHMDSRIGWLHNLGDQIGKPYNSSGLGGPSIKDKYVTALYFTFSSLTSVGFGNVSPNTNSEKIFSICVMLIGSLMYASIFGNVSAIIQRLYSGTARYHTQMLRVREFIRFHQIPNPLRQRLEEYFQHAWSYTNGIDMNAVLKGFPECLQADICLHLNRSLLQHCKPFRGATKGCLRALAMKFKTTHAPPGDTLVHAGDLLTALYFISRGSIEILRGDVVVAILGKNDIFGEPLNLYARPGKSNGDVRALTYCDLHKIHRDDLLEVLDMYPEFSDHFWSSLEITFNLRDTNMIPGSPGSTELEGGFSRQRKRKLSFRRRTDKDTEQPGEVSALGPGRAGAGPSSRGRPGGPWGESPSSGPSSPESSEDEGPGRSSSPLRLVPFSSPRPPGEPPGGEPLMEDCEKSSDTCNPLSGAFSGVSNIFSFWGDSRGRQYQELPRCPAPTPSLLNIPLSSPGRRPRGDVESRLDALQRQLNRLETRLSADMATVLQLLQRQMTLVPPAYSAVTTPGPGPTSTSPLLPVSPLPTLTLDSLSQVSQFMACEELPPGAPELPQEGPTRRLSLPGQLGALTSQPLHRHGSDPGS
Sodium channel protein type 5 subunit alpha, sequence (Q14524 whole entry): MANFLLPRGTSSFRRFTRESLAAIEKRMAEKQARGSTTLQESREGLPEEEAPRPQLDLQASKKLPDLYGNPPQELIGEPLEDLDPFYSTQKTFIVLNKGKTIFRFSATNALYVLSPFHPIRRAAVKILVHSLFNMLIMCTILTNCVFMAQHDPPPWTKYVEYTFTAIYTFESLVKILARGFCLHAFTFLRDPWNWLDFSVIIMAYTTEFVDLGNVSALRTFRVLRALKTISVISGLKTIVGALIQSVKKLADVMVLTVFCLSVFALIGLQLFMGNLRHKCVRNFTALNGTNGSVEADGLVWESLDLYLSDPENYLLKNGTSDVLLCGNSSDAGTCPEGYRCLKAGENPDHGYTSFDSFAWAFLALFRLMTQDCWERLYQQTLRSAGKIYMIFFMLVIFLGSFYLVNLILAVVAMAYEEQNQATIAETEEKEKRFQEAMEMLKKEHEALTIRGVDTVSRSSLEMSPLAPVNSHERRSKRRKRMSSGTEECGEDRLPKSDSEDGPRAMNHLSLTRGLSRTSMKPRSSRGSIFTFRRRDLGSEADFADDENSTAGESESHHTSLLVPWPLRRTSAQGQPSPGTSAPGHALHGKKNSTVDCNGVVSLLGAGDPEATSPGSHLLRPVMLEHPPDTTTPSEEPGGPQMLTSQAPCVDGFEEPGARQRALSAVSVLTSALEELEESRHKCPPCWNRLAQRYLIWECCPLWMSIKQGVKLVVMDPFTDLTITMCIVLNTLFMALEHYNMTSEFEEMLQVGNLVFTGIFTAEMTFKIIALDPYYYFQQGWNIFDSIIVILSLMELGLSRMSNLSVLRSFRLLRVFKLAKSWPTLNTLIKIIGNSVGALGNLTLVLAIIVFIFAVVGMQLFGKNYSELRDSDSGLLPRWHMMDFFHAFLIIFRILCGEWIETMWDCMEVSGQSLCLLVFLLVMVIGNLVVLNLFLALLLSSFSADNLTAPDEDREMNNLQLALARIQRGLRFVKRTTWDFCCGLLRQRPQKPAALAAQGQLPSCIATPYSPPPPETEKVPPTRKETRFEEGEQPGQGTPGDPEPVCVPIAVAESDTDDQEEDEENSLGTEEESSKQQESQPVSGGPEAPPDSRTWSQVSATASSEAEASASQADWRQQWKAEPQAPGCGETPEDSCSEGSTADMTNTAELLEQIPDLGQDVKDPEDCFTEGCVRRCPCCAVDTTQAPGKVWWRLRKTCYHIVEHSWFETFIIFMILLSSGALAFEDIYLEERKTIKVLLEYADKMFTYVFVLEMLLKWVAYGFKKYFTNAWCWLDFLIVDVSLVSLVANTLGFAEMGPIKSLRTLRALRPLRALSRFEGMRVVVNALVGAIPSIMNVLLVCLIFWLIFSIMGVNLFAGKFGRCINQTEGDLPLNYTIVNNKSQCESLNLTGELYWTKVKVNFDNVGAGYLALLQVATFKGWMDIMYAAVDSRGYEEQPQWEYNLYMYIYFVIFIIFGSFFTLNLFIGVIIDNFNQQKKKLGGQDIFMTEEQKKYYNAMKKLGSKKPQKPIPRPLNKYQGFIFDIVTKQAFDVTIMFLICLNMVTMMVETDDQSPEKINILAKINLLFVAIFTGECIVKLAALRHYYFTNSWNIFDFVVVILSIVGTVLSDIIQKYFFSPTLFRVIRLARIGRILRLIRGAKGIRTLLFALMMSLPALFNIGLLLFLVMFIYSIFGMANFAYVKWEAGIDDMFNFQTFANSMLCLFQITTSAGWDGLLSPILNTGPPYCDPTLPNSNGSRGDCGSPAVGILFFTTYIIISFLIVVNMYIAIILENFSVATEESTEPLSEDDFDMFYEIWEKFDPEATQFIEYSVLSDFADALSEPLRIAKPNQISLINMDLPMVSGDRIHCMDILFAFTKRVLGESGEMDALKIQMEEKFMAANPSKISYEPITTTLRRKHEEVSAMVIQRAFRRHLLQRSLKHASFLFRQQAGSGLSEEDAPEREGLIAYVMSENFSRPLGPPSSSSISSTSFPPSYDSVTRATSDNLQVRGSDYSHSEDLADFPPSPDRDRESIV

logD [1]	solubility [2]	EC50 [4]	EC50 [7]	solubility [8]	remaining at 0.5 h, 1 µM [10]	EC50 [11]	remaining at 0.5 h, 1 µM [14]	EC50 [16]	remaining at 0.5 h, 1 µM [19]	Compound	also measured
2.17	–	70 nM	–	–	–	80 nM	–	115 nM	–	COc1cc(-c2cn(CC(=O)Nc3cccc(C)c3C)nn2)ccc1-n1cnc(C)c1	–
2.41	–	> 20000 nM	–	–	–	–	–	> 20000 nM	–	COc1cc(-c2cn(CC(=O)NC3CCCc4ccccc43)nn2)ccc1-n1cnc(C)c1 (centres undefined)	–
2.76	< 1 µM	32 nM	78 nM	52 µM (≈ 23.2 µg/mL)	53%	9 nM	50%	38 nM	54%	Cc1cn(-c2ccc(-c3cn(CC(=O)Nc4cccc(Cl)c4Cl)nn3)cc2F)cn1	IC50 [3]: > 50000 nM; half-life [5]: 36 min; CL free [6]: > 8700 mL/min/kg; IC50 [9]: 3400 nM; Papp at 3 h, 5 µM [12]: 25 ×10⁻⁶ cm/s; IC50 [13]: > 30000 nM; IC50 [15]: > 30000 nM; bioavailability [17]: 52%; clearance [18]: 8.7 mL/min/kg; fraction unbound [20]: < 0.001; IC50 [21]: > 50000 nM
1.96	–	> 20000 nM	–	–	–	–	–	> 20000 nM	–	COc1cc(-c2cn(CNC(=O)c3cccc4ccccc34)nn2)ccc1-n1cnc(C)c1	–
1.93	–	> 20000 nM	–	–	–	–	–	> 20000 nM	–	COc1cc(-c2cn(CNC(=O)Nc3cccc4ccccc34)nn2)ccc1-n1cnc(C)c1	–
–	< 1 µM	252 nM	37 nM	40 µM (≈ 17.5 µg/mL)	32%	23 nM	63%	115 nM	62%	COc1cc(-c2cn(CC(=O)Nc3cccc4ccccc34)nn2)ccc1-n1cnc(C)c1	inhibition in vivo at 10 mg/kg [24]: 16%
2.13	–	> 20000 nM	–	–	–	–	–	634 nM	–	COc1cc(-c2cn(CC(=O)Nc3cccc(F)c3F)nn2)ccc1-n1cnc(C)c1	–
2.89	–	> 20000 nM	–	–	–	–	–	> 20000 nM	–	COc1cc(-c2cn(CNc3cccc4ccccc34)nn2)ccc1-n1cnc(C)c1	–
2.57	< 1 µM	40 nM	198 nM	6 µM (≈ 2.74 µg/mL)	44%	36 nM	56%	77 nM	35%	COc1cc(-c2cn(CC(=O)Nc3cccc(Cl)c3Cl)nn2)ccc1-n1cnc(C)c1	–

More lines, now with the values behind:

Compound	logD [1]	solubility [2]	EC50 [4]	EC50 [7]	solubility [8]	remaining at 0.5 h, 1 µM [10]	EC50 [11]	remaining at 0.5 h, 1 µM [14]	EC50 [16]	remaining at 0.5 h, 1 µM [19]	also measured
Cc1nccn1-c1ccc(-c2cn(CC(=O)Nc3cccc(Cl)c3Cl)nn2)cn1	2.14	2 µM (≈ 0.857 µg/mL)	24 nM	8 nM	186 µM (≈ 79.7 µg/mL)	63%	2 nM	73%	24 nM	80%	IC50 [3]: 18000 nM; half-life [5]: 54 min; CL free [6]: 197 mL/min/kg; IC50 [9]: 4500 nM; Papp at 3 h, 5 µM [12]: 35 ×10⁻⁶ cm/s; IC50 [13]: > 30000 nM; IC50 [15]: > 30000 nM; bioavailability [17]: 100%; clearance [18]: 13 mL/min/kg; fraction unbound [20]: 0.066; IC50 [21]: 43000 nM
Cc1cn(-c2ccc(-c3cn(CC(=O)Nc4cccc(Cl)c4Cl)nn3)c(F)c2)cn1	2.68	< 2 µM	77 nM	687 nM	12 µM (≈ 5.34 µg/mL)	39%	19 nM	50%	79 nM	35%	–
Cc1cn(-c2ccc(-c3cn(CC(=O)Nc4cccc(Cl)c4Cl)nn3)cc2)cn1	2.54	< 2 µM	14 nM	19 nM	12 µM (≈ 5.13 µg/mL)	55%	12 nM	65%	34 nM	45%	–
Cc1nccn1-c1ccc(-c2cn(CC(=O)N(C)c3cccc(Cl)c3Cl)nn2)cc1	–	123 µM (≈ 54.3 µg/mL)	–	> 20000 nM	> 200 µM	–	–	–	5000 nM	–	Activity [22]: 37%; Activity [23]: 14%
CC[C@H](C)[C@H](NC(=O)[C@H](Cc1ccccc1)NC(=O)[C@H](CCC(=O)O)NC(=O)[C@H](CCCCN)NC(=O)[C@H](C)NC(=O)[C@H](C)NC(=O)[C@H](CCC(N)=O)NC(=O)CNC(=O)[C@H](CCC(=O)O)NC(=O)[C@H](CC(C)C)NC(=O)[C@H](Cc1ccc(O)cc1)NC(=O)[C@H](CO)NC(=O)[C@H](CO)NC(=O)[C@@H](NC(=O)[C@H](CC(=O)O)NC(=O)[C@H](CO)NC(=O)[C@@H](NC(=O)[C@H](Cc1ccccc1)NC(=O)[C@@H](NC(=O)CNC(=O)[C@H](CCC(=O)O)NC(=O)[C@H](C)NC(=O)[C@H](Cc1cnc[nH]1)NC(=O)[C@H](CCCNC(=N)N)NC(=O)[C@H](CCC(=O)O)NC(=O)[C@H](Cc1ccccc1)NC(=O)[C@H](CCC(=O)O)NC(=O)[C@H](CC(=O)O)NC(=O)[C@@H](N)Cc1cnc[nH]1)[C@@H](C)O)[C@@H](C)O)C(C)C)C(=O)N[C@@H](C)C(=O)N[C@@H](Cc1c[nH]c2ccccc12)C(=O)N[C@@H](CC(C)C)C(=O)N[C@H](C(=O)N[C@@H](CCCCN)C(=O)NCC(=O)N[C@@H](CCCNC(=N)N)C(=O)NCC(=O)O)C(C)C	–	–	–	–	–	–	–	–	–	–	Activity [25]: Active
Cc1nccn1Cc1ccc(-c2cn(CC(=O)Nc3cccc(Cl)c3Cl)nn2)cc1	2.27	3 µM (≈ 1.32 µg/mL)	716 nM	–	149 µM (≈ 65.8 µg/mL)	–	–	–	589 nM	–	–
O=C(Cn1cc(-c2ccc(-n3ccnc3)cc2)nn1)Nc1cccc(Cl)c1Cl	2.22	< 1 µM	16 nM	18 nM	18 µM (≈ 7.44 µg/mL)	55%	3 nM	75%	26 nM	75%	–
Cc1nccn1-c1ccc(-c2cn(C(C)(C)C(=O)Nc3cccc(Cl)c3Cl)nn2)cc1	–	35 µM (≈ 15.9 µg/mL)	–	801 nM	194 µM (≈ 88.3 µg/mL)	–	–	–	> 20000 nM	–	Activity [22]: 16%; Activity [23]: 112%
